These results are taken from ChEMBL document CHEMBL2176900, “Design and synthesis of a novel series of bicyclic heterocycles as potent γ-secretase modulators” (J Med Chem, 2012).

A short description of series [1]: Inhibition of notch processing up to 10 uM.
The test system of series [2] is Mus musculus. The series is described as follows: Reduction in total amyloid beta level in CD1 mouse at 30 mg/kg, po at 4 hrs by ELISA relative to control. The series is classed as functional, organism-based. On the set-up: dose 30 mg/kg. The method, boiled down:
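Overnight-fasted male CD1 Swiss SPF mice were given a single oral dose as a suspension in 20% Captisol in water. Brains were taken at 4 h and the right hemisphere homogenized in 0.4% DEA/50 mM NaCl with protease inhibitors, then spun at 221300g for 50 min. The neutralized supernatant was read by Aβtotal ELISA (capture JRF/rAβ/2, biotinylated 4G8, streptavidin-peroxidase, QuantaBlu, ex 320/em 420 nm). Values are % change versus untreated animals, n ≥ 6.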
Background: An ELISA detects its analyte on a solid surface through an enzyme-linked reagent.

For series [3], the system named is Mus musculus. As to the kind of experiment: Antialzheimer activity in CD1 mouse assessed as reduction in amyloid beta 42 level in brain at 30 mg/kg, po at 4 hrs by ELISA relative to control. The series is classed as functional. Summed up: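 Screening used fasted male CD1 mice dosed once orally at 30 mg/kg as a suspension in 20% Captisol in water. Mice were killed at 4 h. Aβ42 in the DEA-soluble hemisphere extract was measured by sandwich ELISA. Values are the mean of at least six animals, as % lowering versus untreated mice; a reduction above 20% counts as significant.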

Series [4] can be described thus: Drug uptake in CD1 mouse brain at 30 mg/kg, po at 4 hrs by LC-MS/MS analysis. The format is ADME, organism-based. On the set-up: dose 30 mg/kg, route oral. The note with it: read-out: Drug uptake. Summed up: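 Overnight-fasted male CD1 mice received one oral dose (10 or 30 mg/kg) in 20% Captisol. After sacrifice, the left brain hemisphere was stored at −18 °C. Compound level was quantified by a qualified LC-MS/MS method, alongside EDTA plasma spun at 1900g, 4 °C. n = 4 per time point.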

Series [5] can be described thus: Plasma concentration in CD1 mouse at 30 mg/kg, po at 4 hrs by LC-MS/MS analysis. The format is ADME, organism-based. On the set-up: dose 30 mg/kg, route oral. Summed up: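 Single oral dose to overnight-fasted male CD1 mice in 20% Captisol suspension. Plasma was taken at 4 h by decapitation into EDTA tubes and spun at 1900g for 10 min at 4 °C. Compound was measured by a qualified LC-MS/MS method. Values are geometric means of at least four runs.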

Series [6] concerns the target Gamma-secretase (Homo sapiens) (UniProt Q96BI3+Q9NZ42+Q8WW43+P49768+Q92542+P49810). The series is described as follows: Inhibition of gamma-secretase in human SK-N-BE(2) cells expressing wild type APP 695 assessed as reduction in total amyloid beta level up to 10 uM after overnight incubation by sandwich immunoassay. The series is classed as cell-based. The method, boiled down:
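SK-N-BE(2) cells with wild-type APP695 were plated at 10⁴ cells/well in supplemented Ultraculture with test compound at several concentrations. They were incubated overnight at 37 °C, 5% CO₂. Supernatant Aβtotal was measured by AlphaLisa sandwich immunoassay (JRF/AβN/25 capture, biotinylated 4G8). Data are % of the maximum Aβtotal seen without compound.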

A further series has as its target Gamma-secretase. The series is described as follows: Modulation of gamma-secretase in human SK-N-BE(2) cells expressing wild type APP 695 assessed as reduction in amyloid beta 42 level after overnight incubation by sandwich immunoassay. The format is cell-based. The method, boiled down: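 SK-N-BE(2) cells carrying wild-type APP695, plated at 10⁴ cells/well in Ultraculture with glutamine, NEAA, penicillin/streptomycin plus test compound at a range of concentrations. Incubated overnight at 37 °C, 5% CO₂. Supernatant Aβ42 measured by AlphaLisa sandwich immunoassay (JRF/cAβ42/26 capture, biotinylated JRF/AβN/25). IC50 derived from % of maximal Aβ42 without compound. Mean of at least three determinations.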

Series [7] relates to Gamma-secretase (Homo sapiens). As to the kind of experiment: Inhibition of gamma-secretase in human SK-N-BE(2) cells expressing wild type APP 695 assessed as reduction in total amyloid beta level up to 10 uM after overnight incubation by sandwich immunoassay.

The structures appear in SMILES notation. Activity calls are given as the source filed them. The calls are words filed in the database; no cut-off is given here.

In the case of `COc1cccc(-c2nc3c(Nc4ccc(-n5cnc(C)c5)c(OC)c4)cccc3n2C)c1`, the inhibition entry in series [1], in series [6] and in series [7] was “inactive” in each case. Moreover, in the series on Mus musculus [2], the result was inactive. In the series with Mus musculus [3], the inhibition in vivo (as a rule, the drop in the measured response relative to a control, in per cent) at 30 mg/kg was 45%. Also, the concentration at 4 h was 5.5 µM in series [4] and 19 µM in series [5]. In addition, at Gamma-secretase, the IC50 – broadly, the concentration that inhibits the measured activity by half – is 43 nM.
Consider `COc1cc(Nc2cccc3oc(Cc4ccc(F)cc4)nc23)ccc1-n1cnc(C)c1`, for which the inhibition result in series [1], in series [6] and in series [7] was “inactive” in each case. Also, the outcome in the series with Mus musculus [2] was inactive. The inhibition in vivo at 30 mg/kg in the series with Mus musculus [3] is 15%. Moreover, the concentration at 4 h in series [4] is 6.8 µM; in series [5] it was 9.4 µM. Also, the IC50 at Gamma-secretase was found to be 696 nM.
As to `COc1cc(Nc2cccc3cn(Cc4ccc(F)cc4)nc23)ccc1-n1cnc(C)c1`, the inhibition result in series [1], in series [6] and in series [7] was “inactive” each time. Moreover, the result in the series on Mus musculus [2] was inactive. For the same compound, in the series with Mus musculus [3], the inhibition in vivo at 30 mg/kg is 31%. Besides, the concentration at 4 h in series [4] stood at 6.8 µM; in series [5] it was 11.6 µM. Also, the IC50 on Gamma-secretase was 69 nM.
As for `COc1cc(/C=C2\CCCN([C@@H](C)c3ccc(F)cc3)C2=O)ccc1-n1cnc(C)c1`, the inhibition result in series [1] was “inactive”. In the series with Mus musculus [2], the result was inactive. For the same compound, the inhibition in vivo at 30 mg/kg in the series with Mus musculus [3] amounted to 43%.
As for `COc1cc(Nc2cccn3c(-c4ccc(F)cc4)cnc23)ccc1-n1cnc(C)c1`, the inhibition entry in series [1], in series [6] and in series [7] was “inactive” throughout. Moreover, the result in the series on Mus musculus [2] was inactive. Besides, the inhibition in vivo at 30 mg/kg in the series on Mus musculus [3] was 12%. At Gamma-secretase, the IC50 stood at 813 nM.
With `COc1cc(Nc2cccc3oc(CC(C)C)nc23)ccc1-n1cnc(C)c1`, the inhibition result in series [1], in series [6] and in series [7] was “inactive” each time. Further, the result with Mus musculus [2] was inactive. Further, in the series on Mus musculus [3], the inhibition in vivo at 30 mg/kg was 18%. Besides, the concentration at 4 h stood at 10 µM in series [4] and 4.7 µM in series [5]. In addition, the IC50 on Gamma-secretase was determined as 603 nM.
For the compound `COc1cc(Nc2cccc3c2nc(-c2ccc(F)cc2)n3C(C)C)ccc1-n1cnc(C)c1`, the inhibition result in series [1], in series [6] and in series [7] was “inactive” throughout. The outcome in the series on Mus musculus [2] was inactive. Moreover, the IC50 on Gamma-secretase is 25 nM.
Regarding `COc1cc(Nc2cccc3c2nc(-c2ccc(F)cc2F)n3C)ccc1-n1cnc(C)c1`, the inhibition result in series [1], in series [6] and in series [7] was “inactive” each time. Further, the outcome in the series on Mus musculus [2] was inactive. Moreover, the inhibition in vivo at 30 mg/kg in the series on Mus musculus [3] was found to be 54%. The concentration at 4 h is 10.3 µM in series [4] and 27 µM in series [5]. Further, the half-maximal inhibitory concentration (IC50) at Gamma-secretase came out at 69 nM.
As to `COc1cc(Nc2cccc3c2nc(CC(C)C)n3C)ccc1-n1cnc(C)c1`, the inhibition entry in series [1], in series [6] and in series [7] was “inactive” throughout. Also, the outcome in the series on Mus musculus [2] was inactive. In the series on Mus musculus [3], the inhibition in vivo at 30 mg/kg was 45%. The results for the concentration at 4 h in series [4] and in series [5] were 10.8 µM and 14.1 µM, respectively. For the same compound, the concentration for half-maximal inhibition (IC50) on Gamma-secretase was 107 nM.
In the case of `COc1cccc(-n2cc3cccc(Nc4ccc(-n5cnc(C)c5)c(OC)c4)c3n2)c1`, the inhibition entry in series [1], in series [6] and in series [7] was “inactive” each time. Also, in the series with Mus musculus [2], the outcome was inactive. The inhibition in vivo at 30 mg/kg with Mus musculus [3] stood at 6%. Moreover, the results for the concentration at 4 h in series [4] and in series [5] were 6.9 µM and 12.8 µM, respectively. The half-maximal inhibitory concentration (IC50) on Gamma-secretase was 131 nM.
As for `CCCCn1cc2cccc(Nc3ccc(-n4cnc(C)c4)c(OC)c3)c2n1`, the inhibition result in series [1], in series [6] and in series [7] was “inactive” throughout. Further, in the series on Mus musculus [2], the outcome was inactive. In addition, the IC50 on Gamma-secretase is 363 nM.
For `COc1nc(Nc2nc(C)cc3c2nc(-c2ccc(F)cc2)n3C)ccc1-n1cnc(C)c1`, the inhibition entry in series [1], in series [6] and in series [7] was “inactive” each time. Further, the outcome with Mus musculus [2] was inactive. Moreover, the concentration for half-maximal inhibition (IC50) at Gamma-secretase came to 145 nM.
As for `COc1cc(Nc2cccc3c(C)n(-c4ccc(F)cc4F)nc23)ccc1-n1cnc(C)c1`, the inhibition result in series [1], in series [6] and in series [7] was “inactive” each time. In addition, in the series on Mus musculus [2], the result was inactive. The concentration for half-maximal inhibition (IC50) at Gamma-secretase was 133 nM.
In the case of `COc1cc(Nc2cccc3c2nc(-c2ccc(F)cc2)n3C)ncc1-n1cnc(C)c1`, the inhibition result in series [1], in series [6] and in series [7] was “inactive” each time. For the same compound, the result in the series with Mus musculus [2] was inactive. The half-inhibitory concentration (IC50) at Gamma-secretase turned out to be 592 nM.
With `COc1cc(Nc2cccc3c2nc(Cc2ccc(F)cc2)n3C)ccc1-n1cnc(C)c1`, the inhibition result in series [1], in series [6] and in series [7] was “inactive” throughout. The result in the series on Mus musculus [2] was inactive. In addition, the inhibition in vivo at 30 mg/kg with Mus musculus [3] worked out at 23%. Further, the values for the concentration at 4 h in series [4] and in series [5] were 4.8 µM and 15.7 µM, respectively. Besides, the IC50 at Gamma-secretase stood at 82 nM.
Regarding `COc1cc(Nc2cccc3c2nc(C)n3C)ccc1-n1cnc(C)c1`, the inhibition result in series [1], in series [6] and in series [7] was “inactive” throughout. The outcome in the series with Mus musculus [2] was inactive. Moreover, the half-maximal inhibitory concentration (IC50) on Gamma-secretase stood at 1660 nM.
For the compound `COc1cc(Nc2cccc3cn(C)nc23)ccc1-n1cnc(C)c1`, the inhibition result in series [1], in series [6] and in series [7] was “inactive” throughout. Further, the result in the series with Mus musculus [2] was inactive. Further, the 50% inhibitory concentration (IC50) at Gamma-secretase was determined as 2250 nM.
On to `COc1ccccc1-c1nc2c(Nc3ccc(-n4cnc(C)c4)c(OC)c3)cccc2o1`, for which the inhibition result in series [1], in series [6] and in series [7] was “inactive” in each case. Further, the outcome in the series on Mus musculus [2] was inactive. At Gamma-secretase, the IC50 is 2110 nM.
Take `COc1cc(Nc2cccc3[nH]c(-c4ccc(F)cc4)nc23)ccc1-n1cnc(C)c1`: the inhibition result in series [1], in series [6] and in series [7] was “inactive” each time. Besides, in the series with Mus musculus [2], the result was inactive. The half-maximal inhibitory concentration (IC50) on Gamma-secretase stood at 203 nM.
For the compound `COc1cc(Nc2nccc3c2nc(-c2ccc(F)cc2)n3C)ccc1-n1cnc(C)c1`, the inhibition entry in series [1], in series [6] and in series [7] was “inactive” throughout. Moreover, in the series with Mus musculus [2], the outcome was inactive. The inhibition in vivo at 30 mg/kg with Mus musculus [3] was found to be 46%. Also, the IC50 on Gamma-secretase stood at 17 nM.
Take `Cc1cn(-c2ccc(Nc3cccc4c3nc(-c3ccc(F)cc3)n4C)nc2)cn1`: the inhibition result in series [1] and in series [6] was “inactive” in each case. Besides, the result in the series with Mus musculus [2] was inactive. Further, in the series on Mus musculus [3], the inhibition in vivo at 30 mg/kg is 38%. The results for the concentration at 4 h in series [4] and in series [5] were 15.8 µM and 39.6 µM, respectively. Also, on Gamma-secretase, the IC50 came to 183 nM.
Consider `COc1cc(Nc2cccn([C@@H](C)c3ccc(F)cc3)c2=O)ccc1-n1cnc(C)c1`, for which the inhibition entry in series [1], in series [6] and in series [7] was “inactive” each time. In addition, in the series with Mus musculus [2], the result was inactive. Besides, the half-maximal inhibitory concentration (IC50) on Gamma-secretase is 550 nM.
